{
  "source": "ChEMBL document CHEMBL4665761",
  "about": "“Optimizing the Benefit/Risk of Acetyl-CoA Carboxylase Inhibitors through Liver Targeting” (J Med Chem, 2020)",
  "key": {"[1]": {"assay": "Oral bioavailability in Wistar-Hannover rat plasma at 4 mg/kg and measured up to 24 hrs by LC/MS-MS analysis", "assay_type": "ADME, organism-based", "outline": "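Plasma concentration–time data, n = 2, averaged. Cmax and Tmax read directly from the data. AUC0–24 by the linear trapezoidal rule. F calculated as dose-normalized AUC PO/IV.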"}, "[2]": {"assay": "Cmax in Wistar-Hannover rat plasma at 4 mg/kg, po and measured up to 24 hrs by LC/MS-MS analysis", "assay_type": "ADME, organism-based", "set-up": "route oral, dose 4 mg/kg, time <=24"}, "[3]": {"assay": "Drug uptake in Wistar-Hannover rat assessed as plasma concentration at 30 mg/kg, po after 6 hrs by LC/MS-MS analysis", "assay_type": "ADME, organism-based", "outline": "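Male Wistar-Hannover rats, n = 2 or 3, given an oral suspension in 0.5% methyl cellulose with 0.1% Tween 80; one compound was dosed as the HCl salt. Total plasma and liver concentrations were measured 6 h post-dose. Kp = liver/plasma total concentration. Kpu,u uses fu values from equilibrium dialysis.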"}, "[4]": {"assay": "Ratio of drug uptake in Wistar-Hannover rat liver to plasma at 30 mg/kg, po after 6 hrs by LC/MS-MS analysis", "assay_type": "ADME, organism-based", "details": "liver and plasma; call rule not given here", "outline": "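Male Wistar-Hannover rats (n = 2 or 3) dosed orally as a suspension in 0.5% methyl cellulose with 0.1% Tween 80. Plasma and liver sampled 6 h post-dose. Kp is total liver/plasma; Kpu,u uses unbound fractions from equilibrium dialysis of plasma and liver.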"}, "[5]": {"assay": "Inhibition of DNL in Sprague-Dawley rat assessed as reduction in DNL level in bone marrow at 300 mg/kg, po pretreated with 1 hr followed by [14C]-acetate treatment and measured after 1 hr relative to control", "assay_type": "functional", "details": "time 2 hrs", "outline": "(§1)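 Sprague-Dawley rats given single oral doses of 0.03–300 mg/kg in 0.5% methyl cellulose vehicle, n = 16 per dose. Read-out is incorporation of 14C-acetate into lipids in liver, bone marrow and lung, measured at 2 h post-dose relative to vehicle. Data are mean ± SEM. EC50 is reported with a 95% confidence interval.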"}, "[6]": {"assay": "Unbound plasma concentration in Sprague-Dawley rat at 300 mg/kg, po", "assay_type": "ADME, organism-based", "details": "in vivo", "outline": "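Sprague-Dawley rats given a single oral dose in 0.5% methyl cellulose vehicle. Unbound plasma concentration measured at 300 mg/kg.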"}, "[7]": {"assay": "Inhibition of DNL in po dosed Sprague-Dawley rat assessed as reduction in DNL level in liver pretreated with one hr followed by [14C]-acetate treatment and measured after 1 hr", "assay_type": "functional, organism-based", "outline": "as §1"}, "TK6": {"system": "TK6", "assay": "Genotoxicity in human TK6 cells by micronucleus test", "assay_type": "toxicity, cell-based", "outline": "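In vitro micronucleus assay in Chinese hamster ovary or TK6 cells, run with and without metabolic activation by aroclor-induced rat liver S9 fraction plus NADPH.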"}, "[8]": {"assay": "Genotoxicity in Salmonella typhimurium TA1537 by Ames test", "assay_type": "toxicity", "details": "salmonella enterica subsp. enterica serovar typhimurium", "outline": "(§2)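 Ames test in Salmonella strains TA98, TA100, TA1535 and TA1537, run with and without aroclor-induced rat liver S9 plus NADPH.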"}, "[9]": {"assay": "Genotoxicity in Salmonella typhimurium TA1535 by Ames test", "assay_type": "toxicity", "details": "salmonella enterica subsp. enterica serovar typhimurium", "outline": "as §2"}, "[10]": {"assay": "Genotoxicity in Salmonella typhimurium TA100 by Ames test", "assay_type": "toxicity", "details": "salmonella enterica subsp. enterica serovar typhimurium", "outline": "as §2"}, "[11]": {"assay": "Induction of CYP3A4 mRNA expression in human hepatocytes at 0.5 to 200 uM", "assay_type": "ADME, cell-based, Hepatocyte", "details": "dose 0.5-200 µM", "outline": "(§3)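 Individual human hepatocyte lots treated at 0.5–200 µM. Read-out is messenger RNA levels of CYP1A2 and CYP3A4.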"}, "[12]": {"assay": "Induction of CYP1A2 mRNA expression in human hepatocytes at 0.5 to 200 uM", "assay_type": "ADME, cell-based, Hepatocyte", "details": "dose 0.5-200 µM", "outline": "as §3"}, "Cytochrome P450 2D6": {"molecular_target": "Cytochrome P450 2D6 (Homo sapiens, UniProt P10635)", "sequence (P10635 whole entry)": "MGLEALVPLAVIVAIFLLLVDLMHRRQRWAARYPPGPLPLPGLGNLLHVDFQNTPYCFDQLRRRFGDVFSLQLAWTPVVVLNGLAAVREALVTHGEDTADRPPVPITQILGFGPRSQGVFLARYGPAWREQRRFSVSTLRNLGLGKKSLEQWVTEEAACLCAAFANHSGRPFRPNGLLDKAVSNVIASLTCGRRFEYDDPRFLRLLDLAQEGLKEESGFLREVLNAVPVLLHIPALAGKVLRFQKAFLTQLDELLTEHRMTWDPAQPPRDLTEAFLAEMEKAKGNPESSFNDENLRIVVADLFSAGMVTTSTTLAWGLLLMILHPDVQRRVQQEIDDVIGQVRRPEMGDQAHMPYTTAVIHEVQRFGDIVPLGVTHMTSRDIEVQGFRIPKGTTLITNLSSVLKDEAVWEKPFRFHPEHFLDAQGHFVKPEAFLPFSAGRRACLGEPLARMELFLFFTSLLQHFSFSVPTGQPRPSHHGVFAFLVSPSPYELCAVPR", "assay": "inhibition of CYP2D6 in human liver microsomes", "assay_type": "ADME"}, "Cytochrome P450 1A2": {"molecular_target": "Cytochrome P450 1A2 (Homo sapiens, UniProt P05177)", "sequence (P05177 whole entry)": "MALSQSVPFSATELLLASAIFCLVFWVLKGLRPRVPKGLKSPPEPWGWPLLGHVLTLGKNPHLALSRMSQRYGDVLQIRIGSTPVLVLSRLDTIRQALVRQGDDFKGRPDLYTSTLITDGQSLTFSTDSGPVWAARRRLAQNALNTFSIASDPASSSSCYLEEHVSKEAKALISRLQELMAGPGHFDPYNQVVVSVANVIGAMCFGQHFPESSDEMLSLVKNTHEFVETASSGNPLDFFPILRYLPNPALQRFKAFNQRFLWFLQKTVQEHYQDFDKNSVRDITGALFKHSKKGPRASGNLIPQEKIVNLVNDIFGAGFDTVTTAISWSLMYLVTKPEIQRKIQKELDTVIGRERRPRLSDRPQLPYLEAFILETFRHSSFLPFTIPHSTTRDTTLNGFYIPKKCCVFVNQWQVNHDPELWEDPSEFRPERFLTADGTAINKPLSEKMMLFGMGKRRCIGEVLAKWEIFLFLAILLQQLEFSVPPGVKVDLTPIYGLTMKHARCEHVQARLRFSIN", "assay": "inhibition of CYP1A2 in human liver microsomes", "assay_type": "ADME"}, "[13]": {"assay": "Drug recovery in bile duct-cannulated Wistar-Hannover rat bile at 1 mg/kg, iv and measured up to 24 hrs by LC/MS-MS analysis", "assay_type": "ADME, organism-based", "details": "read-out: Drug recovery", "outline": "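Rats received a 1 mg/kg IV dose. Bile was pooled over 0–24 h and analysed for unchanged parent.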"}, "[14]": {"assay": "AUC (0 to 24 hrs) in cynomolgus monkey plasma at 1 mg/kg, iv and measured up to 72 hrs by LC/MS-MS analysis", "assay_type": "ADME, organism-based, Macaca fascicularis", "set-up": "route intravenous, dose 1 mg/kg, time <=72", "outline": "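Cynomolgus monkeys received an IV solution of the tris salt in 2% N-methylpyrrolidone and 98% sulfobutylether-β-cyclodextrin (12.5%) in 50 mM TRIS buffer, pH 8.0. AUC0–24 came from plasma concentration–time data by the linear trapezoidal rule, averaged for n = 2.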"}, "[15]": {"assay": "Half life in cynomolgus monkey plasma at 1 mg/kg, iv and measured up to 72 hrs by LC/MS-MS analysis", "assay_type": "ADME, organism-based, Macaca fascicularis", "outline": "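Cynomolgus monkeys dosed 1 mg/kg IV as the tris salt in 2% N-methylpyrrolidone/98% sulfobutylether-β-cyclodextrin (12.5%) in 50 mM TRIS, pH 8.0, or PO as the tris salt. Plasma was analysed by LC-MS/MS, n = 2. CL = IV dose/AUC; Vss = dose/(AUC × elimination rate constant); Cmax taken from observed data.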"}, "[16]": {"assay": "Fraction unbound in monkey plasma by equilibrium dialysis method", "assay_type": "ADME, cell-free, Macaca mulatta", "details": "rhesus monkey", "outline": "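Fraction unbound in plasma and liver tissue was determined by equilibrium dialysis.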"}},
  "data": [
    {"smiles": "COc1cc(C(=O)N2CCC3(CC2)CC(=O)c2nn(C(C)(C)C)cc2O3)cc(-c2ccc(C(=O)O)cc2)n1", "values": [
      {"measurement": "bioavailability", "setting": "[1]", "result": 27, "unit": "%"},
      {"measurement": "Cmax", "setting": "[2]", "result": 53.9, "unit": "ng/mL"},
      {"measurement": "concentration at 6 h", "setting": "[3]", "result": 41.7, "unit": "ng/mL"},
      {"measurement": "Kp at 6 h", "setting": "[4]", "result": 914}
    ]},
    {"smiles": "COc1cc(C(=O)N2CCC3(CC2)CC(=O)c2c(cnn2C(C)C)C3)cc(-c2ccc(C(=O)O)cc2)n1", "note": "[CLESACOSTAT]", "values": [
      {"measurement": "inhibition in vivo at 300 mg/kg", "setting": "[5]", "result": 33, "unit": "%"},
      {"measurement": "Cp(f)", "setting": "[6]", "result": 119.4, "unit": "nM"},
      {"measurement": "EC50", "setting": "[7]", "result": 0.0054, "unit": "µM"},
      {"measurement": "Activity", "setting": "TK6", "result": "Non-Toxic"},
      {"measurement": "Activity", "setting": "[8]", "result": "Non-Toxic"},
      {"measurement": "Activity", "setting": "[9]", "result": "Non-Toxic"},
      {"measurement": "Activity", "setting": "[10]", "result": "Non-Toxic"},
      {"measurement": "Activity", "setting": "[11]", "result": "Not Active"},
      {"measurement": "Activity", "setting": "[12]", "result": "Not Active"},
      {"measurement": "IC50", "setting": "Cytochrome P450 2D6", "result": "> 50", "unit": "µM"},
      {"measurement": "IC50", "setting": "Cytochrome P450 1A2", "result": "> 50", "unit": "µM"},
      {"measurement": "dose excreted at 24 h", "setting": "[13]", "result": 12, "unit": "%"},
      {"measurement": "AUC(0-t)", "setting": "[14]", "result": 14000, "unit": "ng·h/mL"},
      {"measurement": "half-life", "setting": "[15]", "result": 11, "unit": "h"},
      {"measurement": "fraction unbound", "setting": "[16]", "result": 0.00956}
    ]}
  ]
}
